A selection: hits, their analogues and other compounds. The true share with any hit is near 3%.
HTR1E agonist – 5-HT1E receptor agonists, primary screen, cell-based, HTS | 5-hydroxytryptamine receptor 1E (Homo sapiens), P28566 | CHO 5-HT1E Ga15 NFAT-bla reporter, FRET; 0% DMSO wells, 100% control agonist wells | activation, % at 6 µM | 65,000 compounds, 0.69% hits | AID 574, 2007;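 active = activation above a set limit, the screen-wide mean activation plus 3 SD, cut at about 8.5% in these data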;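 also: 100% = positive control agonist at 1 µM giving full maximal response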
Target sequence (P28566 whole entry, looked up): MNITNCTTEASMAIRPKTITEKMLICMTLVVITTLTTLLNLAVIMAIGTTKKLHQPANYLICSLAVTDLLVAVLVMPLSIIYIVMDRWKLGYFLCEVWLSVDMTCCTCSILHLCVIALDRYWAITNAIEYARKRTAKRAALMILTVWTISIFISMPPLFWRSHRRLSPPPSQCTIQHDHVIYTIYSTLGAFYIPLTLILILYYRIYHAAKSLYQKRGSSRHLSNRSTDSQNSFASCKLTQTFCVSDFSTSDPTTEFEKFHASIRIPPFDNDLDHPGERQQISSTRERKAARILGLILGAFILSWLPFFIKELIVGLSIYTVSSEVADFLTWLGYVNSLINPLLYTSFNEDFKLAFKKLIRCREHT
5-HT1A blocker – human 5-HT1a receptor antagonists, primary screen, cell-based, CHO, Ga15 NFAT-bla reporter; 5-hydroxytryptamine receptor 1A (Homo sapiens), P08908; CHO 5-HT1a Ga15 NFAT-bla reporter, antagonist mode; inhibition, % at 10 µM; 62,000 compounds, 0.68% hits;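 active = inhibition above the mean of all tested compounds plus 3 SD, cut at about 43% in these data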;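 also: receptor stimulated by 5-CT agonist at 100 nM near EC80; beta-lactamase reporter measured by ratiometric fluorescence of a cleavable substrate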
S1P1 ag-PAM – S1P1 agonists and agonism potentiators, primary screen, cell-based, primary and confirmation screens, CRE-bla reporter; Sphingosine 1-phosphate receptor 1 (Homo sapiens), P21453; S1P1 CRE-bla cells, forskolin, beta-lactamase FRET, potentiator mode; S1P1 agonist co-added at EC20, 2 nM; 100% = saturating reference agonist, 0% = basal; activation, % at 9.5 µM; 56,000 compounds, 0.57% hits;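 active = activation above a cutoff set at the mean activation of all tested compounds plus 3 SD, cut at about 54% in these data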;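 also: forskolin at 4 µM as EC80 and the EC20 agonist is SEW2871; 100% = SEW2871 at its EC100 plus forskolin at EC80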
5HT1E antag – 5-HT1E receptor antagonists, primary screen, cell-based, HTS. 65,000 compounds, 0.99% hits. CHO 5-HT1E Ga15 NFAT-bla reporter, FRET, antagonist. inhibition, % at 6 µM. 5-hydroxytryptamine receptor 1E (Homo sapiens), P28566;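 active = inhibition above a set limit, the mean inhibition across every tested compound plus 3 SD, cut at about 29% in these data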;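 also: signal is the 460 over 535 nm emission ratio of beta-lactamase substrate; 0% = agonist plus DMSO wells and 100% = wells without agonist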
S1P3 ag – human S1P3 receptor agonists, primary screen, cell-based, primary and confirmation, NFAT-BLA reporter; activation, % at 4.5 µM; 60,000 compounds, 0.1% hits; S1P3 NFAT-BLA reporter cells, agonism, FRET ratio; relative to 1 µM S1P, basal subtracted; Sphingosine 1-phosphate receptor 3 (Homo sapiens), Q99500; AID 373, 2006;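 active = activation above the screen-wide mean plus 3 SD, cut at about 4.5% in these data, passing the limit was not always enough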
Target sequence (Q99500 whole entry, looked up): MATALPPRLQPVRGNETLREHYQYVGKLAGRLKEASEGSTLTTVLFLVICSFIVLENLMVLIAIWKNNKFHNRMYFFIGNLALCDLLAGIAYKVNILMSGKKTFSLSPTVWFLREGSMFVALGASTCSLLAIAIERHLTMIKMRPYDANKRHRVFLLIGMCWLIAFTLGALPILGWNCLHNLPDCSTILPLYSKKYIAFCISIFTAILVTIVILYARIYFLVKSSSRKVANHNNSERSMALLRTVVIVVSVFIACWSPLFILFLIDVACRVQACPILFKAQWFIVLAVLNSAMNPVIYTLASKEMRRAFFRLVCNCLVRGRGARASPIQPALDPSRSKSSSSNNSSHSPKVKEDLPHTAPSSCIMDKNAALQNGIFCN
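Assay system: stable CHO line with human S1P3, Gα16, NFAT-BLA reporter; Detection: FRET β-lactamase substrate fluorescence, excitation 405 nm, 460/535 nm emission ratio, background-subtracted; Read-out: percent activation versus median 1 µM S1P response, basal-subtracted, per plate; Incubation: cells plated overnight, compound 4 h 37 °C, substrate 2 h RT.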
5HT1a ag – human 5-HT1a receptor agonists, primary screen, cell-based, CHO, Ga15 NFAT-bla reporter | CHO 5-HT1a Ga15 NFAT-bla reporter, FRET ratio; 0% basal, 100% maximal reference agonist | activation, % at 10 µM | 65,000 compounds, 0.56% hits;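 active = activation above the screen-wide mean activation plus 3 SD, cut at about 19% in these data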;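 also: 0% = DMSO wells and 100% = 5-CT at EC100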
An asterisk follows results filed as active; nt = not tested or not shown.

SMILES | HTR1E agonist | 5-HT1A blocker | S1P1 ag-PAM | 5HT1E antag | S1P3 ag | 5HT1a ag
Cc1cccc2cc(CN(Cc3nnnn3C3CCCC3)C3CCCCC3)c(=O)[nH]c12 | 1.0 | -1.9 | -14.5 | 32.7* | -0.4 | 0.2
COc1ccc(O)c(-c2cc(-c3cccs3)[nH]n2)c1 | -1.6 | 51.0* | -11.0 | 7.6 | -1.7 | -1.5
CC(NC(=O)Nc1nnc(C(F)(F)F)s1)N1C(=O)C2C3C=CC(C3)C2C1=O (configuration not stated) | -0.6 | -0.7 | -29.1 | -1.8 | -0.6 | -3.4
O=C(CSc1nnc(-c2c[nH]c3ccccc23)o1)N(Cc1ccccc1)c1ccc(F)cc1 | 0.1 | 23.6 | 106.8* | -9.7 | 5.4 | 0.8
COc1ccc(-c2nnc(SCC(=O)Nc3ncc(C)s3)n2-c2ccccc2)cc1OC | 0.0 | -2.7 | -30.3 | 13.7 | -0.1 | 2.5
Cc1cccc(N=c2oc3cc(O)ccc3cc2C(N)=O)c1 | 24.1* | -189.7 | -104.6 | -15.2 | 2.1 | 63.6*
CN1CCN(C2=C(Cl)C(=O)N(C3CCCCC3)C2=O)CC1 | 39.4* | 11.7 | 14.7 | 28.5 | -0.6 | 3.9
CCOC(=O)c1c(-c2ccc(C)o2)csc1NC(=O)CSc1nnnn1-c1ccccc1 | 0.7 | 18.1 | -24.7 | -14.2 | -1.0 | 0.3
CCCOc1ccc2ccccc2c1/C=N/n1c(C)nnc1-n1nc(C)cc1C | -0.1 | 38.3 | 17.9 | 16.9 | -0.6 | 1.3
CC(C)CNc1oc(-c2ccc(F)cc2)nc1C#N | -1.3 | 0.7 | -33.6 | 11.6 | 0.5 | -2.2
O=C(Nc1cccc(-c2cn3ccsc3n2)c1)c1ccccc1 | 82.7* | 1.9 | -8.6 | 4.5 | -0.1 | -1.0
O=C(Nc1nccs1)c1ccc(COc2ccccc2Br)o1 | -0.5 | 5.5 | 25.4 | 13.2 | -0.2 | 0.8
COc1ccc(-c2nnc3sc(-c4cccs4)nn23)cc1OC | 1.3 | -16.3 | -29.3 | 35.8* | 0.2 | 0.6
CCOC(=O)c1cccc2c1-c1ccccc1/C2=N/O | 0.2 | 30.4 | 62.0* | 21.1 | -1.4 | -1.9
CCc1c(C#N)c(SCc2c(C)noc2C)nc2c1C(=O)CC(C)(C)C2 | 0.3 | 7.9 | nt | -1.5 | nt | 2.8
CCNC(=O)CN(C1CCCCC1)S(=O)(=O)c1ccc(F)cc1 | -0.8 | 7.2 | nt | -5.5 | nt | 0.5
CCn1c(SCC(=O)Nc2cc3oc4ccccc4c3cc2OC)nnc1-c1cccs1 | -0.9 | 4.0 | nt | 5.3 | -1.2 | 25.3*
CC1Cc2cc(C3(O)C(=O)c4ccccc4C3=O)ccc2N1 (configuration not stated) | -0.1 | -8.8 | -12.7 | -2.1 | -0.7 | -2.4
CCCCCn1c(=N)n(CC(O)COc2ccccc2OC)c2ccccc21 (configuration not stated) | -0.3 | 64.4* | -2.1 | 11.5 | -1.0 | 0.4
CC1CCCCN1C(=O)CSc1nnc(-c2c[nH]c3ccccc23)o1 (configuration not stated) | 23.4* | -13.8 | 47.9 | -3.2 | -0.4 | 3.6
COc1cc(C)c(Cl)cc1S(=O)(=O)NCC1CCCO1 (configuration not stated) | 0.3 | 1.3 | -9.0 | -8.6 | -0.6 | 3.1
CCOc1cc(C)c(Cl)cc1S(=O)(=O)NCC1CCCO1 (configuration not stated) | -1.3 | 12.2 | 11.7 | 31.0* | -0.7 | 0.2
O=C1NCCN1Cc1cccc(Cl)c1 | 0.2 | 4.9 | -1.2 | -3.3 | 0.2 | 28.3*
Cc1ccc2[nH]c3c(N4CCN(Cc5ccccc5)CC4)ncnc3c2c1 | -0.4 | nt | 33.0 | 21.3 | -1.9 | 2.0
O=C1C2=C(Nc3ccccc3SC2c2ccco2)c2ccccc21 (configuration not stated) | -0.1 | 70.0* | 9.4 | 8.3 | -1.6 | -1.2
SMILES | HTR1E agonist | 5-HT1A blocker | S1P1 ag-PAM | 5HT1E antag | S1P3 ag | 5HT1a ag
Cc1csc2nc(CNC(=O)c3ccco3)cn12 | 11.1* | -2.8 | -41.8 | 6.6 | -0.4 | -3.3
c1ccc(CCCNc2ncnc3nc[nH]c23)cc1 | 0.4 | -3.4 | 3.2 | -2.8 | -0.8 | -3.5
O=S1(=O)Nc2c(ccc3cccnc23)-c2ccccc21 | 7.4 | 73.5* | 117.6* | 61.0* | -1.3 | -4.0
CC1Cc2ccccc2N1C(=O)Cn1c(=O)oc2cc(S(=O)(=O)N3CCCCC3)ccc21 (configuration not stated) | 0.1 | -10.0 | 15.1 | 2.8 | -0.9 | -4.7
COc1cc(-c2nn3c(-c4cccnc4)nnc3s2)cc(OC)c1OC | -0.3 | nt | -8.1 | 18.9 | -0.2 | -1.4
CC(=O)c1c(C)nc2ccc(Br)cc2c1C(=O)O | 0.8 | 3.2 | 2.1 | 6.5 | -0.4 | 0.0
CCN1CCN(C(=O)CS(=O)Cc2nc(-c3ccc(OC)cc3)oc2C)CC1 (configuration not stated) | 0.3 | -10.2 | 2.0 | -4.1 | -0.6 | -2.7
O=C1CC(c2ccc(Cl)c(Cl)c2)CC(O)=C1C=NCCN1CCNCC1 (configuration not stated) | -0.2 | 16.6 | -8.0 | -9.7 | -2.1 | 1.6
O=C(CN(Cc1cccs1)C(=O)CN1C(=O)COc2ccccc21)NCc1ccco1 | 0.5 | 3.8 | -12.1 | -3.0 | -0.5 | -1.5
CCCCN(C)C(=O)c1c[nH]c2ccc(S(=O)(=O)N3CCOCC3)cc2c1=O | 0.3 | 4.8 | -9.4 | -3.5 | -0.7 | -2.7
CC1(C)CC(=O)C(/C=N/n2cnc3ccccc3c2=O)=C(O)C1 | -0.6 | 4.0 | 12.1 | 4.2 | -0.4 | -1.3
O=C(CSc1n[nH]c(-c2ccco2)n1)N1c2ccccc2Sc2ccccc21 | -1.4 | 30.1 | 22.8 | 37.4* | -0.4 | -1.1
C=CCSc1nc(N)c2c(C)c(C)sc2n1 | 0.3 | -4.7 | -31.1 | 4.3 | -0.6 | 48.9*
COc1cc(C)nc(N2CCC(C(=O)NC3CCCCC3)CC2)n1 | -0.7 | 9.4 | nt | -2.5 | nt | 1.1
COc1ccc2[nH]c3c(c2c1)CN(C)CC3 | 1.3 | 6.8 | 15.1 | 28.7* | -0.6 | 102.3*
O=S(=O)(c1ccccc1)N1CCN(C2CCCCCCC2)CC1 | 32.8* | 6.9 | nt | -1.0 | -0.7 | 0.7
O=S(=O)(c1ccccc1)N1CCN(Cc2cccc(Cl)c2)CC1 | -0.2 | -15.1 | -13.9 | -3.9 | -0.1 | -2.2
CN(C)c1ccc(-c2nn3c(-c4ccccc4Cl)nnc3s2)cc1 | 2.1 | 44.8* | -52.8 | 75.3* | -0.9 | 2.5

Screens from PubChem BioAssay.
